pIC50: −log10 of the molar value. Active and inactive are the calls of the source. The rule behind the calls is not given here.
Assays:
Procathepsin L = Procathepsin L (Homo sapiens, UniProt P07711); assay: Inhibition of recombinant human C-terminal His6-tagged cathepsin L (Glu113 to Val333 and Ala114 to Val333 residues) expressed in mouse myeloma cells using Z-Leu-Arg-AMC as substrate preincubated for 30 mins followed by substrate addition and measured after 30 mins
How it was run: (§1)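 Recombinant human cathepsin was preincubated with compound for 30 min at RT, then reacted with substrate for 30 min. CatB and CatL were read with Z-Leu-Arg-AMC (Ex 380/Em 460 nm). CatS was read with MCA-Arg-Pro-Lys-Pro-Val-Glu-Nva-Trp-Arg-Lys(DNP)-NH2 (Ex 320/Em 405 nm). E-64 served as inhibitor control.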

[1] = Drug uptake in C57BL/6 mouse kidney at 10 mg/kg, po by LC-MS/MS analysis; type: ADME, organism-based; details: in vivo
Mus musculus [2] = assay: In vivo inhibition of CatC in po dosed C57BL/6 mouse blood assessed as reduction in neutrophil elastase activation administered twice daily for 6 days using methoxysuccinyl-Ala-Ala-Pro-Val-AMC as substrate measured up to 90 mins by fluorescence assay; type: functional, organism-based
How it was run: (§2)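 C57BL/6 mice (20−25 g; n = 10 per group) received oral doses twice daily at 6.7, 20 or 60 mg/kg for 6 days. The vehicle group got 0.5% Methocel and 0.1% Tween-80 in 100 mM citrate buffer, pH 3. Blood was drawn by eye puncture 14 h after the last dose. Bone marrow was flushed from femurs and tibias with ice-cold RPMI 1640. Cells were lysed in 50 mM Tris pH 7.4, 750 mM NaCl, 1% Triton X-100, sonicated on ice and stored at −80 °C. Lysates were diluted by protein content, with blood diluted 5-fold more than marrow. Kinetics were followed for up to 90 min. Results are % of the vehicle mean.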

[3] = Tmax in C57BL/6 mouse at 10 mg/kg, ip by LC-MS/MS analysis; type: ADME, organism-based; details: in vivo
How it was run: (§3)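 Male C57BL/6 mice (n = 3) were dosed with a single IV dose of 2 mg/kg or an IP or PO dose of 10 mg/kg. Vehicle: 0.5% Methocel and 0.1% Tween-80 in citrate buffer, pH 3. Blood was drawn by eye puncture at several time points and analysed by LC-MS/MS. Parameters came from noncompartmental analysis of individual animals and are reported as means.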

Mus musculus [4] = assay: In vivo inhibition of CatC in po dosed C57BL/6 mouse bone marrow assessed as reduction in CatG activation administered twice daily for 6 days using N-succinyl-Ala-Ala-Pro-Phe-pNA as substrate measured up to 90 mins by fluorescence assay; type: functional, organism-based; how it was run: as §2
[5] = AUC infinity in C57BL/6 mouse at 10 mg/kg, ip by LC-MS/MS analysis; type: ADME, organism-based; design: dose 10 mg/kg, route intraperitoneal, time infinity; details: in vivo; how it was run: as §3
[6] = AUC infinity in C57BL/6 mouse at 2 mg/kg, iv by LC-MS/MS analysis; type: ADME, organism-based; design: dose 2 mg/kg, time infinity, route intravenous; details: in vivo; how it was run: as §3
[7] = Tmax in C57BL/6 mouse at 10 mg/kg, po by LC-MS/MS analysis; type: ADME, organism-based; details: in vivo; how it was run: as §3
Mus musculus [8] = assay: In vivo inhibition of CatC in C57BL/6 mouse blood at 20 mg/kg, po single dose using Gly-Phe-AFC as substrate measured 15 mins post dose for up to 90 mins by fluorescence assay relative to control; details: C57BL/6, Blood
Cathepsin B = Cathepsin B (Homo sapiens, UniProt P07858); assay: Inhibition of recombinant human C-terminal polyhistidine-tagged cathepsin B (Arg18 to Ile339 residues) expressed in HEK293 cells using Z-Leu-Arg-AMC as substrate preincubated for 30 mins followed by substrate addition and measured after 30 mins; how it was run: as §1
Mus musculus [9] = assay: Protection against C57BL/6 mouse model of caerulein-induced acute pancreatitis at 20 mg/kg, po pretreated twice daily for 6 days followed by caerulein-challenge at 1 hr interval for 8 hrs and measured 1 hr post-last caerulein-challenge by H and E staining-based histological analysis
Mus musculus [10] = assay: In vivo inhibition of CatC in po dosed C57BL/6 mouse bone marrow assessed as reduction in proteinase 3 activation administered twice daily for 6 days using aminobenzoyl-Val-Ala-Asp-Cys-Ala-Asp-Gln-ethylenediamine 2,4-dinitrophenyl as substrate measured up to 90 mins by fluorescence assay; type: functional, organism-based; how it was run: as §2
[11] = Oral bioavailability in C57BL/6 mouse at 10 mg/kg by LC-MS/MS analysis; type: ADME, organism-based; details: in vivo; how it was run: as §3
Cathepsin S = Cathepsin S (Homo sapiens, UniProt P25774); assay: Inhibition of recombinant human C-terminal polyhistidine-tagged cathepsin S (Met1 to Ile331 residues) expressed in HEK293 cells using MCA-Arg-Pro-Lys-Pro-Val-Glu-NVAL-Trp-Arg-Lys(DNP)-NH2 as substrate preincubated for 30 mins followed by substrate addition and measured after 30 mins; how it was run: as §1
[12] = Intrinsic clearance in mouse liver microsomes assessed per mg protein measured after 60 mins in presence of NADPH by LC-MS/MS analysis; type: ADME, Microsome; details: read-out: CLH
Cytochrome P450 2C9 = Cytochrome P450 2C9 (Homo sapiens, UniProt P11712); assay: Inhibition of CYP2C9 (unknown origin); type: ADME
How it was run: (§4)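 Tested against recombinant human cytochrome P450 isoforms 1A2, 2D6, 3A4, 2C9 and 2C19.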

Mus musculus [13] = assay: In vivo inhibition of CatC in po dosed C57BL/6 mouse blood administered twice daily for 6 days using Gly-Phe-AFC as substrate measured up to 90 mins by fluorescence assay; type: functional, organism-based; how it was run: as §2
[14] = Toxicity in C57BL/6 mouse at 60 mg/kg, po administered twice daily for 6 days; type: organism-based; details: in vivo, 144 h
Cytochrome P450 3A4 = Cytochrome P450 3A4 (Homo sapiens, UniProt P08684); assay: Inhibition of CYP3A4 (unknown origin); type: ADME; how it was run: as §4
Dipeptidyl peptidase 1 = Dipeptidyl peptidase 1 (Homo sapiens, UniProt P53634); assay: Inhibition of cathepsin C in human U937 cells using H-Gly-Phe-AFC as substrate preincubated for 4 hrs followed by substrate addition and measured after 60 mins; type: cell-based
How it was run: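 THP1 or U937 cells, grown in RPMI 1640 with 10% FBS, were seeded at 1.0 × 10^6/mL. They were preincubated with threefold serial dilutions of compound for 4 h at 37 °C. H-Gly-Phe-AFC was then added from a 100 μM solution and fluorescence was read after 60 min at 37 °C. Values are means of at least two experiments.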

[15] = Intrinsic clearance in human liver microsomes assessed per mg protein measured after 60 mins in presence of NADPH by LC-MS/MS analysis; type: ADME, Microsome; details: read-out: CLH
Mus musculus [16] = assay: In vivo inhibition of CatC in po dosed C57BL/6 mouse bone marrow administered twice daily for 6 days using Gly-Phe-AFC as substrate measured up to 90 mins by fluorescence assay; type: functional, organism-based; how it was run: as §2
Mus musculus [17] = assay: In vivo inhibition of CatC in po dosed C57BL/6 mouse bone marrow assessed as reduction in neutrophil elastase activation administered twice daily for 6 days using methoxysuccinyl-Ala-Ala-Pro-Val-AMC as substrate measured up to 90 mins by fluorescence assay; type: functional, organism-based; how it was run: as §2

Dipeptidyl peptidase 1, sequence (P53634 25-134 limits assumed): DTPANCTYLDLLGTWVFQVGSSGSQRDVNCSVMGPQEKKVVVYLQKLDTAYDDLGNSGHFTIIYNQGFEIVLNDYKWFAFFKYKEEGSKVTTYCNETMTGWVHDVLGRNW
Dipeptidyl peptidase 1, sequence (P53634 231-394 limits assumed): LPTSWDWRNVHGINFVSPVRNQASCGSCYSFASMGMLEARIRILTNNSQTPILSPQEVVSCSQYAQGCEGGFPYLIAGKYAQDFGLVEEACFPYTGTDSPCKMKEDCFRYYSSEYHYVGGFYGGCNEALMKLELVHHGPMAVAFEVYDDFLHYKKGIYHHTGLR
Dipeptidyl peptidase 1, sequence (P53634 395-463 limits assumed): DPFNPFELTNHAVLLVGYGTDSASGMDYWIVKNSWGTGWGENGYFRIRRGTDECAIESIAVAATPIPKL
Cathepsin S, sequence (P25774 whole entry): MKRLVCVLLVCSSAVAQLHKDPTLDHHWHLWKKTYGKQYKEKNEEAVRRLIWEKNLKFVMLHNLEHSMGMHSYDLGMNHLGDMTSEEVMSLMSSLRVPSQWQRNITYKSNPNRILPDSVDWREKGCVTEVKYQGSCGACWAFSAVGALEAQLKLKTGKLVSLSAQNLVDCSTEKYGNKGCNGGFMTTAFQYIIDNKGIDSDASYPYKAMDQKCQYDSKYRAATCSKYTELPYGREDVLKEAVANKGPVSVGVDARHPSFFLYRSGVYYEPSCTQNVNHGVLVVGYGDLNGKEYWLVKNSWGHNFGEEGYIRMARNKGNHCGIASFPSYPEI
Cytochrome P450 3A4, sequence (P08684 whole entry): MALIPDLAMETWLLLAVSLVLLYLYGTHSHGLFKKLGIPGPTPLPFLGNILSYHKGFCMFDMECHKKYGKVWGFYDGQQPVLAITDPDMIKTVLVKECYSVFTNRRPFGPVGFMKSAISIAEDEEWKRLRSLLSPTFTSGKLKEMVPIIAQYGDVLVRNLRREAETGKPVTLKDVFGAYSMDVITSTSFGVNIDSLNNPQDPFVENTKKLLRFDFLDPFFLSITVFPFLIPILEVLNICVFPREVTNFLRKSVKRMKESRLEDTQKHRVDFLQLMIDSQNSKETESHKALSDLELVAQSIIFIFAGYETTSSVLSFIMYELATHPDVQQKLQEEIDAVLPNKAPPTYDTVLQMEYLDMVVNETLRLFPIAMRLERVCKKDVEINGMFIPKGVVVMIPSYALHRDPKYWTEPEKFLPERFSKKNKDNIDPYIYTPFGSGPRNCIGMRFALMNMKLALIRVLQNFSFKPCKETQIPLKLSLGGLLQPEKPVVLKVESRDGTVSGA
Cytochrome P450 2C9, sequence (P11712 whole entry, canonical isoform): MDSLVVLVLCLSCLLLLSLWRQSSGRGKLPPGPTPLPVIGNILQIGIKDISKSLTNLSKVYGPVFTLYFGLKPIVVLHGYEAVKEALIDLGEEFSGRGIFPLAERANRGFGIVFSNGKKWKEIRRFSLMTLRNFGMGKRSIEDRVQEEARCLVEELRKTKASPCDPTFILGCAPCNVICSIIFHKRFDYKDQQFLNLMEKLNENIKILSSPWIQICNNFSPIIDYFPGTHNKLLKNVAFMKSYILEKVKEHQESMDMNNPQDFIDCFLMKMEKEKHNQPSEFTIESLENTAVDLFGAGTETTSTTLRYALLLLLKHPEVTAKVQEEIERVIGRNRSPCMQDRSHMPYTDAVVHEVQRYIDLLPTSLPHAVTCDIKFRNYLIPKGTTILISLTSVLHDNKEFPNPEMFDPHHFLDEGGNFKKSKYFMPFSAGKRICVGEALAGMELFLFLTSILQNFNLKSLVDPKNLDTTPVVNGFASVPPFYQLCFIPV
Procathepsin L, sequence (P07711 whole entry): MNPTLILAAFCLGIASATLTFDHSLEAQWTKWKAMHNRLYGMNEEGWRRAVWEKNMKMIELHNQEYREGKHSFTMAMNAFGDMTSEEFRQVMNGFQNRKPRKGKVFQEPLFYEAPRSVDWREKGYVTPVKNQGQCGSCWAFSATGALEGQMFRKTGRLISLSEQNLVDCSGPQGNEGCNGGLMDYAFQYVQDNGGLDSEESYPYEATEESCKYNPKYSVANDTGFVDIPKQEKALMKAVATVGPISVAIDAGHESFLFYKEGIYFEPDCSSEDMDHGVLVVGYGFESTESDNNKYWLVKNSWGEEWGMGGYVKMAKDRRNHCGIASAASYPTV

C=CC(=O)Nc1cc(Oc2nc(Nc3ccc(N4CCN(C)CC4)cc3OC)ccc2N2CCCCC2)ccc1C
pIC50 (Procathepsin L): 5.00 to 5.52 | Drug uptake [1]: Active | inhibition (Mus musculus [2]): Dose-dependent effect | Tmax [3]: 0 h | inhibition (Mus musculus [4]): Dose-dependent effect | AUC(0-inf) [5]: 1.24 µg·h/mL | AUC(0-inf) [6]: 1.23 µg·h/mL | Tmax [7]: 30 min | inhibition in vivo at 20 mg/kg (Mus musculus [8]): 75% | pIC50 (Cathepsin B): 5.00 to 5.52 | Activity (Mus musculus [9]): Active | inhibition (Mus musculus [10]): Dose-dependent effect | bioavailability [11]: 22.3% | pIC50 (Cathepsin S): < 5.00 | microsomal CLint [12]: 10.8 µL/min/mg | pIC50 (Cytochrome P450 2C9): < 5.00 | inhibition (Mus musculus [13]): Dose-dependent effect | Activity [14]: Non-Toxic | pIC50 (Cytochrome P450 3A4): < 5.00 | pIC50 (Dipeptidyl peptidase 1): 8.47 | inhibition (Dipeptidyl peptidase 1): Dose-dependent effect | microsomal CLint [15]: 1.8 µL/min/mg | inhibition (Mus musculus [16]): Dose-dependent effect | inhibition (Mus musculus [17]): Dose-dependent effect

— ChEMBL document CHEMBL4396895, “Identification and Optimization of Novel Cathepsin C Inhibitors Derived from EGFR Inhibitors” (J Med Chem, 2019)
